The text below walks through data of ChEMBL document CHEMBL1287748, “Design, synthesis and in vitro antimalarial evaluation of triazole-linked chalcone and dienone hybrid compounds” (Bioorg Med Chem, 2010).

The test system of assay [1] is Plasmodium falciparum. In words: Antimalarial activity against chloroquine-sensitive Plasmodium falciparum D10 after 48 hrs. Type of assay: functional, organism-based. Conditions: D10, 48 h; call rule not given here. The method in brief: (§1)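 P. falciparum asexual culture in RPMI 1640 with glucose, HEPES, hypoxanthine, 5% Albumax, bicarbonate and gentamicin, sorbitol-synchronized at ring stage when needed. DMSO stocks serially diluted twofold in medium and added to parasitized erythrocytes at 2% hematocrit. Incubation 48 h at 37 °C under 3% O2/4% CO2/93% N2. pLDH read-out with Malstat plus NBT/PES at 620 nm. Runs in duplicate on two occasions; IC50 fitted from dose–response curves.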

The subject of assay [2] is Plasmodium falciparum. In words: Antimalarial activity against chloroquine-resistant Plasmodium falciparum W2 after 48 hrs by FACS analysis in presence of 10 % human serum. The assay is classed as functional, organism-based. Conditions: W2, 48 h. The method in brief: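 W2 parasites grown in standard medium containing 10% human serum. Growth inhibition assay as in earlier published work, with parasite development scored by flow cytometry (FACS).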
For orientation: A flow cytometer gives signals particle by particle.

The subject of assay [3] is Plasmodium falciparum. In words: Antimalarial activity against chloroquine-resistant Plasmodium falciparum Dd2 after 48 hrs. Type of assay: functional, organism-based. Conditions: Dd2, 48 h. The method in brief: as §1
The nature of assay [4]: Inhibition of beta-hematin formation assessed as equivalents of drug relative to hematin. Type of assay: functional. The method in brief: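 Colorimetric assay quantifying a compound's inhibition of the conversion of hematin to beta-hematin. IC50 is expressed in equivalents of compound relative to hematin.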

Turning to `C#CCOc1ccc(/C=C/C(C)=O)cc1OC`, the IC50 in assay [1] was 9.7 µM; in assay [2], over 20 µM; in assay [3] it was 7.5 µM.

For the compound `COc1ccc(C(=O)/C=C/c2ccc(OCc3cn([C@H]4C[C@H](n5cc(C)c(=O)[nH]c5=O)O[C@@H]4CO)nn3)c(OC)c2)cc1`, the IC50 was determined as 2.9 µM in assay [1], 8 µM in assay [2] and 6.1 µM in assay [3].

For the compound `COc1ccc(C(=O)/C=C/c2ccc(OCc3cn([C@H]4C[C@H](n5cc(C)c(=O)[nH]c5=O)O[C@@H]4CO)nn3)c(OC)c2)c(OC)c1`, the IC50 in assay [1] worked out at 1.5 µM; in assay [2], 5.4 µM; in assay [3], 4.4 µM.

Consider `COc1cc(/C=C/C(=O)c2ccc(OC)c(OC)c2OC)ccc1OCc1cn([C@H]2C[C@H](n3cc(C)c(=O)[nH]c3=O)O[C@@H]2CO)nn1`, for which the IC50 was found to be 3.3 µM in assay [1], 5.4 µM in assay [2] and 3.7 µM in assay [3].

For `COc1cc(/C=C/C(=O)c2ccc(OC)c(OC)c2OC)ccc1OCc1cn(-c2ccnc3cc(Cl)ccc23)nn1`, the IC50 in assay [1] came to 0.4 µM; in assay [2], 0.6 µM; in assay [4] it was 0.2 equiv; in assay [3], 0.4 µM.

For `COc1ccc(/C=C/C(=O)c2ccc(OCc3cn([C@H]4C[C@H](n5cc(C)c(=O)[nH]c5=O)O[C@@H]4CO)nn3)c(OC)c2)c(OC)c1`, the IC50 turned out to be 10.2 µM in assay [1], 9 µM in assay [2] and 11.8 µM in assay [3].

Turning to `COc1cc(C(=O)/C=C/c2ccc(OC)c(OC)c2OC)ccc1OCc1cn([C@H]2C[C@H](n3cc(C)c(=O)[nH]c3=O)O[C@@H]2CO)nn1`, the IC50 turned out to be 5.4 µM in assay [1], 7.1 µM in assay [2] and 3.8 µM in assay [3].

Take `COc1cc(C(=O)/C=C/c2ccc(Cl)cc2Cl)ccc1OCc1cn([C@H]2C[C@H](n3cc(C)c(=O)[nH]c3=O)O[C@@H]2CO)nn1`: the results for the IC50 in assay [1], in assay [2] and in assay [3] were 3.7 µM, 8.4 µM and 1.9 µM, respectively.

On to `COc1cc(C(=O)/C=C/c2ccc(F)cc2)ccc1OCc1cn([C@H]2C[C@H](n3cc(C)c(=O)[nH]c3=O)O[C@@H]2CO)nn1`, for which the IC50 in assay [1] was 7.3 µM; in assay [2] it was 6.6 µM; in assay [3], 6.1 µM.

Take `COc1cc(C(=O)/C=C/c2ccc(F)cc2F)ccc1OCc1cn([C@H]2C[C@H](n3cc(C)c(=O)[nH]c3=O)O[C@@H]2CO)nn1`: the values for the IC50 in assay [1], in assay [2] and in assay [3] were 3.9 µM, 7.1 µM and 4.8 µM, respectively.

For the compound `COc1ccc(/C=C/C(=O)/C=C/c2ccc(OCc3cn([C@H]4C[C@H](n5cc(C)c(=O)[nH]c5=O)O[C@@H]4CO)nn3)c(OC)c2)cc1`, the IC50 came to 2.8 µM in assay [1], 18.2 µM in assay [2] and 1.5 µM in assay [3].

Consider `COc1ccc(/C=C/C(=O)/C=C/c2ccc(OCc3cn([C@H]4C[C@H](n5cc(C)c(=O)[nH]c5=O)O[C@@H]4CO)nn3)c(OC)c2)c(OC)c1`, for which the IC50 in assay [1] stood at 1.3 µM; in assay [2] it was 14.5 µM; in assay [3], 1.2 µM.

On to `COc1cc(/C=C/C(=O)/C=C/c2ccc(OC)c(OC)c2OC)ccc1OCc1cn([C@H]2C[C@H](n3cc(C)c(=O)[nH]c3=O)O[C@@H]2CO)nn1`, for which the IC50 was determined as 1.3 µM in assay [1], 8.3 µM in assay [2] and 2.4 µM in assay [3].

Turning to `COc1cc(/C=C/C(=O)/C=C/c2ccc(Cl)cc2Cl)ccc1OCc1cn([C@H]2C[C@H](n3cc(C)c(=O)[nH]c3=O)O[C@@H]2CO)nn1`, the IC50 was 1.4 µM in assay [1], 9.1 µM in assay [2] and 1.7 µM in assay [3].

Take `COc1cc(/C=C/C(=O)/C=C/c2ccc(F)cc2)ccc1OCc1cn([C@H]2C[C@H](n3cc(C)c(=O)[nH]c3=O)O[C@@H]2CO)nn1`: the figures for the IC50 in assay [1] and in assay [3] were 1.7 µM and 2.6 µM, respectively.

Consider `COc1cc(/C=C/C(=O)/C=C/c2ccc(F)cc2F)ccc1OCc1cn([C@H]2C[C@H](n3cc(C)c(=O)[nH]c3=O)O[C@@H]2CO)nn1`, for which the IC50 is 1.4 µM in assay [1], 12.4 µM in assay [2] and 1.7 µM in assay [3].

With `COc1ccc(/C=C/C(=O)/C=C/c2ccc(OCc3cn(-c4ccnc5cc(Cl)ccc45)nn3)c(OC)c2)c(OC)c1`, the IC50 in assay [1] is 5.1 µM; in assay [2], over 20 µM; in assay [3], 6.4 µM.

`COc1cc(/C=C/C(=O)/C=C/c2ccc(OC)c(OC)c2OC)ccc1OCc1cn(-c2ccnc3cc(Cl)ccc23)nn1`: the IC50 in assay [1] was determined as 2.5 µM; in assay [2], 18.5 µM; in assay [3] it was 2.1 µM.

For `COc1cc(/C=C/C(C)=O)ccc1OCc1cn(-c2ccnc3cc(Cl)ccc23)nn1`, the IC50 worked out at 0.8 µM in assay [1] and 0.7 µM in assay [3].

Regarding `COc1ccc(/C=C/C(=O)/C=C/c2ccc(OCc3cn(-c4ccnc5cc(Cl)ccc45)nn3)c(OC)c2)cc1`, the IC50 came to 3 µM in assay [1], 5.3 µM in assay [2] and 2.1 µM in assay [3].

Consider `COc1cc(/C=C/C(=O)/C=C/c2ccc(Cl)cc2Cl)ccc1OCc1cn(-c2ccnc3cc(Cl)ccc23)nn1`, for which the results for the IC50 in assay [1], in assay [2] and in assay [3] were 19 µM, over 20 µM and 16.8 µM, respectively.

Regarding `COc1cc(/C=C/C(=O)/C=C/c2ccc(F)cc2)ccc1OCc1cn(-c2ccnc3cc(Cl)ccc23)nn1`, the IC50 in assay [1] is 9.4 µM; in assay [2] it was over 20 µM; in assay [3], 9.3 µM.

For `COc1cc(/C=C/C(=O)/C=C/c2ccc(F)cc2F)ccc1OCc1cn(-c2ccnc3cc(Cl)ccc23)nn1`, the figures for the IC50 in assay [1], in assay [2] and in assay [3] were 10.2 µM, over 20 µM and 6.5 µM, respectively.

Take `Clc1ccc2c(-n3cc(COc4ccccc4)nn3)ccnc2c1`: the IC50 in assay [1] and in assay [3] was over 20 µM in each case.

`COc1cc(C=O)ccc1OCc1cn(-c2ccnc3cc(Cl)ccc23)nn1`: the IC50 in assay [1] and in assay [3] was over 20 µM in each case.

As to `C#CCOc1ccc(C(=O)/C=C/c2ccc(Cl)cc2Cl)cc1OC`, the figures for the IC50 in assay [1], in assay [2] and in assay [3] were 3.3 µM, 5 µM and 2.8 µM, respectively.

As for `C#CCOc1ccc(C(=O)/C=C/c2ccc(F)cc2)cc1OC`, the IC50 is 7.2 µM in assay [1], over 20 µM in assay [2] and 7.7 µM in assay [3].

Regarding `C#CCOc1ccc(C(=O)/C=C/c2ccc(F)cc2F)cc1OC`, the IC50 in assay [1] was over 20 µM; in assay [2], 9.4 µM; in assay [3], 5.2 µM.

Consider `C#CCOc1ccc(/C=C/C(=O)/C=C/c2ccc(OC)cc2)cc1OC`, for which the IC50 in assay [1] is 11.8 µM; in assay [2] it was over 20 µM; in assay [3], 10.7 µM.

With `C#CCOc1ccc(/C=C/C(=O)/C=C/c2ccc(OC)cc2OC)cc1OC`, the IC50 in assay [1] was found to be 5.4 µM; in assay [2] it was 18.9 µM; in assay [3], 4 µM.

In the case of `C#CCOc1ccc(/C=C/C(=O)/C=C/c2ccc(OC)c(OC)c2OC)cc1OC`, the figures for the IC50 in assay [1], in assay [2] and in assay [3] were 0.9 µM, 9.2 µM and 1.4 µM, respectively.

`C#CCOc1ccc(/C=C/C(=O)/C=C/c2ccc(Cl)cc2Cl)cc1OC`: the values for the IC50 in assay [1], in assay [2] and in assay [3] were 9.2 µM, over 20 µM and 9 µM, respectively.

As to `C#CCOc1ccc(/C=C/C(=O)/C=C/c2ccc(F)cc2)cc1OC`, the IC50 came to 9.8 µM in assay [1], 21.5 µM in assay [2] and 6.5 µM in assay [3].

In the case of `C#CCOc1ccc(/C=C/C(=O)/C=C/c2ccc(F)cc2F)cc1OC`, the IC50 in assay [1] is 11.9 µM; in assay [2] it was over 20 µM; in assay [3], 9.3 µM.

Take `COc1ccc(C(=O)/C=C/c2ccc(OCc3cn(-c4ccnc5cc(Cl)ccc45)nn3)c(OC)c2)cc1`: the IC50 in assay [1] is 0.6 µM; in assay [2], 5 µM; in assay [3], 2.2 µM.

As to `COc1ccc(C(=O)/C=C/c2ccc(OCc3cn(-c4ccnc5cc(Cl)ccc45)nn3)c(OC)c2)c(OC)c1`, the IC50 in assay [1] turned out to be 0.04 µM; in assay [2], 0.09 µM; in assay [4], 1.6 equiv; in assay [3] it was 0.07 µM.

Turning to `COc1ccc(/C=C/C(=O)c2ccc(OCc3cn(-c4ccnc5cc(Cl)ccc45)nn3)c(OC)c2)c(OC)c1`, the IC50 was 5.2 µM in assay [1], 6.6 µM in assay [2], “Not Active” in assay [4] and 11.7 µM in assay [3].

With `COc1cc(C(=O)/C=C/c2ccc(Cl)cc2Cl)ccc1OCc1cn(-c2ccnc3cc(Cl)ccc23)nn1`, the IC50 in assay [1] amounted to 6 µM; in assay [2], 11.5 µM; in assay [3], 1.9 µM.

In the case of `COc1cc(/C=C/C(C)=O)ccc1OCc1cn([C@H]2C[C@H](n3cc(C)c(=O)[nH]c3=O)O[C@@H]2CO)nn1`, the IC50 in assay [1] is 12 µM; in assay [3], 16.4 µM.

`[N-]=[N+]=Nc1ccnc2cc(Cl)ccc12`: the IC50 in assay [1], in assay [2] and in assay [3] was over 20 µM in each case.

Consider `C#CCOc1ccc(/C=C/C(=O)c2ccc(OC)cc2OC)cc1OC`, for which the figures for the IC50 in assay [4] and in assay [3] were 0.5 equiv and 4.3 µM, respectively.

As for `C#CCOc1ccc(/C=C/C(=O)c2ccc(OC)cc2)cc1OC`, the IC50 in assay [3] was determined as 13.5 µM.

Compound `C#CCOc1ccc(/C=C/C(=O)c2ccc(OC)c(OC)c2OC)cc1OC` returned an IC50 in assay [3] of 2.8 µM.

Take `C#CCOc1ccc(C(=O)/C=C/c2ccc(OC)c(OC)c2OC)cc1OC`: in assay [3], the IC50 was determined as 2.4 µM.

As to `C#CCOc1ccc(C(=O)/C=C/c2ccc(OC)cc2OC)cc1OC`, the values for the IC50 in assay [1] and in assay [3] were over 20 µM and 14.5 µM, respectively.

As to `CCN(CC)CCCC(C)Nc1ccnc2cc(Cl)ccc12` (centres undefined) [CHLOROQUINE], the IC50 in assay [4] is 1.91 equiv.

Take `Cc1cn([C@H]2C[C@H](N=[N+]=[N-])[C@@H](CO)O2)c(=O)[nH]c1=O` [ZIDOVUDINE]: the IC50 in assay [1], in assay [2] and in assay [3] was over 20 µM in each case.
